Experimental findings from ChEMBL document CHEMBL5357024, “MDM2 Antagonist Idasanutlin Reduces HDAC1/2 Abundance and Corepressor Partners but Not HDAC3” (ACS Med Chem Lett, 2024) are described below.

The target of assay [1] is T1, Paired amphipathic helix protein Sin3a (Homo sapiens) (UniProt Q96ST3).
T1 sequence (whole entry): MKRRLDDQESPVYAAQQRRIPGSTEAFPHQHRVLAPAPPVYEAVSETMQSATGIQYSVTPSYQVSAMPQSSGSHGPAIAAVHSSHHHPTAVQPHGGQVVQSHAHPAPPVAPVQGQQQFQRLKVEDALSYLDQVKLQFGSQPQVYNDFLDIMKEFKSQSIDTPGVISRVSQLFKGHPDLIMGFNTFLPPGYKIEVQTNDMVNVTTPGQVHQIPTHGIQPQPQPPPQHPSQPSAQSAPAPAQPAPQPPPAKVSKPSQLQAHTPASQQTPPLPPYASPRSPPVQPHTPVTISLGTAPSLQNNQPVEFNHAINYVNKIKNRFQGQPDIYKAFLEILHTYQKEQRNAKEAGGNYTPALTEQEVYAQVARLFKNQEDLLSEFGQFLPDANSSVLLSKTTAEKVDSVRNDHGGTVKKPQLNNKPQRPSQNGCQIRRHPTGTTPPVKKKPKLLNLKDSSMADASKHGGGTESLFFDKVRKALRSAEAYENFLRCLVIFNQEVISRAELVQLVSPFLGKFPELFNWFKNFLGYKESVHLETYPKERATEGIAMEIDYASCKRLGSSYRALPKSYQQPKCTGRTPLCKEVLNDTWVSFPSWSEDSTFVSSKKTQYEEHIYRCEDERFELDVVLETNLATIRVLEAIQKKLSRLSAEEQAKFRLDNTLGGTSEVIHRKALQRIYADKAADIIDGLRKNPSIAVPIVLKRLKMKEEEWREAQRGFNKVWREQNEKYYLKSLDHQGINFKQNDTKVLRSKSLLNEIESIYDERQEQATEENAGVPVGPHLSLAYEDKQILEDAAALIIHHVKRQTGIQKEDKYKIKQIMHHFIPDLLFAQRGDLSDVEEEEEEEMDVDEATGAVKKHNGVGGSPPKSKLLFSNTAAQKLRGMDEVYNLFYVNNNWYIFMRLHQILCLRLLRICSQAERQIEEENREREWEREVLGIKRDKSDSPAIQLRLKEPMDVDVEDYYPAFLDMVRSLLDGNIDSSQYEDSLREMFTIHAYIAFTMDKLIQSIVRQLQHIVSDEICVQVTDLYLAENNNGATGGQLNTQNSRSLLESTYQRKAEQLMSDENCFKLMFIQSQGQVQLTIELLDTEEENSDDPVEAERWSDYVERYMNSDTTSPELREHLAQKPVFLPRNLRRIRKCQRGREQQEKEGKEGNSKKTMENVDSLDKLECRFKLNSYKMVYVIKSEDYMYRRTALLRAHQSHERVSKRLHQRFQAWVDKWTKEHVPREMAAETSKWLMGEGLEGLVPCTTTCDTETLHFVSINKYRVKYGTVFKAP
Description: Induction of SIN3A degradation in human HCT-116 cells assessed as reduction in SIN3A abundance by measuring remaining activity at 10 uM measured after 24 hrs by Western blot analysis (reference value: 100%). In kind it is cell-based. The essentials: (§1)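 HCT116 cells seeded in six-well plates for 24 h, then exposed 24 h to compound (0.01–10 μM) or DMSO in fresh medium. Lysis in Tris-HCl/NaCl/NP-40/Triton X-100 with protease inhibitor. Bradford-normalised 30 μg protein per lane. Quantitative Western blot used specific HDAC1, HDAC2, HDAC3, LSD1 or Sin3a antibodies with IRDye secondaries. Abundance compared with DMSO, n = 2 replicates.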
Background: In western blotting, separated proteins are transferred to a membrane and probed.

Assay [2] concerns the target T2, E3 ubiquitin-protein ligase Mdm2/Histone deacetylase 2 (Homo sapiens) (UniProt Q00987+Q92769). In words: PROTAC activity at MDM2/HDAC2 in human HCT-116 cells assessed as decrease in HDAC2 abundance by measuring remaining activity at 0.025 uM measured after 24 hrs by Western blot analysis (reference value: 100%). The class given is cell-based. The essentials:
as §1

Assay [3] has as its target T2, E3 ubiquitin-protein ligase Mdm2/Histone deacetylase 2 (Homo sapiens). In words: PROTAC activity at MDM2/HDAC2 in human HCT-116 cells assessed as decrease in HDAC2 abundance by measuring remaining activity at 0.25 uM measured after 24 hrs by Western blot analysis (reference value: 100%). In kind it is cell-based. The essentials:
as §1

Assay [4] has as its target E3 ubiquitin-protein ligase Mdm2/Histone deacetylase 1 (Homo sapiens) (UniProt Q00987+Q13547). In words: PROTAC activity at MDM2/HDAC1 in human HCT-116 cells assessed as decrease in HDAC1 abundance by measuring remaining activity at 0.25 uM measured after 24 hrs by Western blot analysis (reference value: 100%). The class given is cell-based. The gist of the method:
as §1

The target of assay [5] is T3, E3 ubiquitin-protein ligase Mdm2/Histone deacetylase 3 (Homo sapiens) (UniProt Q00987+O15379). In words: PROTAC activity at MDM2/HDAC3 in human HCT-116 cells assessed as reduction in HDAC3 abundance by measuring remaining activity at 0.01 uM measured after 24 hrs by Western blot analysis. In kind it is cell-based. The essentials: as §1
T3 sequence (O15379 whole entry, looked up): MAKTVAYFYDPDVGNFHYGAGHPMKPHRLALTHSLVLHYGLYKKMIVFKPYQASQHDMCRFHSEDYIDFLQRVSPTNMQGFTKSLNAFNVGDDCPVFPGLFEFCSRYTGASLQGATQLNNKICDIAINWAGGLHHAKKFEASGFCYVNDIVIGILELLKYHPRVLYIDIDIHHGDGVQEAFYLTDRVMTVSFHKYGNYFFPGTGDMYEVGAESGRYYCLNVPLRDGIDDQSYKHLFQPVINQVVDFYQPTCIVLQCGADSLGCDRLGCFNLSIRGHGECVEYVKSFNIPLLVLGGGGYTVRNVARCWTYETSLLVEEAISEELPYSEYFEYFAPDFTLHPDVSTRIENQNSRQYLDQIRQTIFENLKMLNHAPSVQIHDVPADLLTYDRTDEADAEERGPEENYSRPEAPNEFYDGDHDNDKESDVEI
T3 sequence (Q00987 whole entry, looked up): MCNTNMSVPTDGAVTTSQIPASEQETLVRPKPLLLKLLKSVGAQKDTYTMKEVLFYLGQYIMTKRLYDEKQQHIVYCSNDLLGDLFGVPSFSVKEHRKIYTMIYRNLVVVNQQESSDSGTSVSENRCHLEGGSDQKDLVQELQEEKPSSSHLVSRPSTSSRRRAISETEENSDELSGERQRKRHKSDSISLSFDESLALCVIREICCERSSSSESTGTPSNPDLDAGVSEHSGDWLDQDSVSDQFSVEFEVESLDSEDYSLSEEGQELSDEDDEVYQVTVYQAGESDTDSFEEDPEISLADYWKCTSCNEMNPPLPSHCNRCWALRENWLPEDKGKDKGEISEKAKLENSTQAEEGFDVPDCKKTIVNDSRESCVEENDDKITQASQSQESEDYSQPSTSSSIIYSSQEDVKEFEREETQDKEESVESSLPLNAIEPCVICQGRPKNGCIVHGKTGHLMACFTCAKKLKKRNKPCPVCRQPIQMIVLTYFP
Assay [6] deals with T2, E3 ubiquitin-protein ligase Mdm2/Histone deacetylase 2 (Homo sapiens). In words: PROTAC activity at MDM2/HDAC2 in human HCT-116 cells assessed as decrease in HDAC2 abundance by measuring remaining activity at 0.01 uM measured after 24 hrs by Western blot analysis (reference value: 100%). In kind it is cell-based. The gist of the method: as §1
The target of assay [7] is T1, Paired amphipathic helix protein Sin3a (Homo sapiens). Description: Induction of SIN3A degradation in human HCT-116 cells assessed as reduction in SIN3A abundance by measuring remaining activity at 5 uM measured after 24 hrs by Western blot analysis (reference value: 100%). In kind it is cell-based. The gist of the method:
as §1

Assay [8] deals with T2, E3 ubiquitin-protein ligase Mdm2/Histone deacetylase 2 (Homo sapiens). In words: PROTAC activity at MDM2/HDAC2 in human HCT-116 cells assessed as decrease in HDAC2 abundance by measuring remaining activity at 0.5 uM measured after 24 hrs by Western blot analysis (reference value: 100%). In kind it is cell-based. The gist of the method:
as §1

The subject of the next assay is HCT-116. In words: Effect on histone H3 lysine K56 acetylation in human HCT-116 cells assessed as increase in H3K56ac level at 0.1 to 10 uM by Western blot analysis. The class given is functional, cell-based. The settings on record: dose 0.1-10 µM. The gist of the method:
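HCT116 cells (DMEM, 10% FBS, glutamine/pen/strep, 37 °C, 5% CO2) seeded 24 h, then treated with DMSO or compound in fresh medium. Pellets after lysis were acid-extracted with 0.4 N H2SO4 at 4 °C overnight. Acid histone extract run on 4–12% bis-Tris gels, transferred to nitrocellulose and probed for H3K56ac. IRDye secondaries with infrared imaging.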

Assay [9] has as its target T1, Paired amphipathic helix protein Sin3a (Homo sapiens). Description: Induction of SIN3A degradation in human HCT-116 cells assessed as reduction in SIN3A abundance by measuring remaining activity at 0.01 uM measured after 24 hrs by Western blot analysis (reference value: 100%). The class given is cell-based. The essentials: as §1
The target in assay [10] is T3, E3 ubiquitin-protein ligase Mdm2/Histone deacetylase 3 (Homo sapiens). In words: PROTAC activity at MDM2/HDAC3 in human HCT-116 cells assessed as reduction in HDAC3 abundance by measuring remaining activity at 0.1 uM measured after 24 hrs by Western blot analysis (reference value: 100%). The class given is cell-based. The gist of the method:
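HCT116 cells in DMEM with 10% FBS and glutamine/penicillin/streptomycin at 37 °C, 5% CO2. Seeded 4 × 10^5 cells/well, after 24 h treated 24 h with DMSO or compound in fresh medium. Lysed in Tris-HCl/NaCl/NP-40/Triton X-100 buffer with protease inhibitor, Bradford-quantified, 30 μg protein per lane. Quantitative Western blot with specific HDAC1/2/3 antibodies, IRDye secondaries, infrared imaging, versus DMSO. n = 2 replicates.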

Each structure is given as a SMILES string. Activity calls are given as the source filed them. The calls are words filed in the database; no cut-off is given here.

T2 sequence (Q00987 whole entry, looked up): as above
T2 sequence (Q92769 whole entry, looked up): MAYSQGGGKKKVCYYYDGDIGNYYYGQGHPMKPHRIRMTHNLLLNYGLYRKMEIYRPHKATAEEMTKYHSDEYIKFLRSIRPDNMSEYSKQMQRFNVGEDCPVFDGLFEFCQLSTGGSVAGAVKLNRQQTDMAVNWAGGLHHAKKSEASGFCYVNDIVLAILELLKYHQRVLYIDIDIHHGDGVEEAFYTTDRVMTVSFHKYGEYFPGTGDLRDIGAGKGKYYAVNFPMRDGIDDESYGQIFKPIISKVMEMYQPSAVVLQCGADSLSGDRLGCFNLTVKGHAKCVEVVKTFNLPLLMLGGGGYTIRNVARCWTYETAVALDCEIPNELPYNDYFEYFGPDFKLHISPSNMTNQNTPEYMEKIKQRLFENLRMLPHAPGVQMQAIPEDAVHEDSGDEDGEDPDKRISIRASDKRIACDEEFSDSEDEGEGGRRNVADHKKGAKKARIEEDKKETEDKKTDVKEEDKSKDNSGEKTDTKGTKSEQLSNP
Sequence of E3 ubiquitin-protein ligase Mdm2/Histone deacetylase 1 (Homo sapiens) (Q00987 whole entry, looked up): as the sequence (Q00987 whole entry, looked up) above
Sequence of E3 ubiquitin-protein ligase Mdm2/Histone deacetylase 1 (Homo sapiens) (Q13547 whole entry, looked up): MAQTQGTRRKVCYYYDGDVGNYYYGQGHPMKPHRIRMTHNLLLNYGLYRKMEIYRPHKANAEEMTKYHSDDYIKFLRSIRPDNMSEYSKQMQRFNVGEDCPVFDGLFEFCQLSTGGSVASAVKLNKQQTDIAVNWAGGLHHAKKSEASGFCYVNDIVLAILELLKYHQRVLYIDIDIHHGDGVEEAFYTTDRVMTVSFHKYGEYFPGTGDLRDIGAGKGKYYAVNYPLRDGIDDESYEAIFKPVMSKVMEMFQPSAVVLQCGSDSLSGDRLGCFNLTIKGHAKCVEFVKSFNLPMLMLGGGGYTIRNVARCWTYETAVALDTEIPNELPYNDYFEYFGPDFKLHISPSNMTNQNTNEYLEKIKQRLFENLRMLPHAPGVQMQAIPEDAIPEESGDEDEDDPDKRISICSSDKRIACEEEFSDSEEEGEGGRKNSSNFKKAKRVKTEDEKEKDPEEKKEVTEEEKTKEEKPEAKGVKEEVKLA

For `COc1cc(C(=O)NCCOCCOCCOCCOCCC(=O)Nc2ccc(C(=O)Nc3ccccc3N)cc2)ccc1NC(=O)[C@@H]1N[C@@H](CC(C)(C)C)[C@](C#N)(c2ccc(Cl)cc2F)[C@H]1c1cccc(Cl)c1F`, the Activity in [1] amounted to 45%; in assay [2] it was 96%; in [3], 90%; in assay [4] it was 70%; in [5], 98%; in assay [6] it was 97%. The Activity in assay [7] was 53%; in [8], 89%; in [9], 104%; in [10], 103%. In addition, the outcome in the assay with HCT-116 was inactive.
